pIC50: −log10 of the molar value. Values after ≈ are worked out from the molar mass of the structure shown.
Key:
[1] = target: T1, Phosphatidylinositol 4,5-bisphosphate 3-kinase catalytic subunit alpha isoform (Homo sapiens, UniProt P42336); assay: Inhibition of human recombinant PI3Kalpha assessed as depletion of ATP substrate by Ultra Glo luciferase assay
Outline: (§1)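 Enzyme IC50s are reported as the geometric mean of 3 or more values.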

[2] = target: Phosphatidylinositol 4,5-bisphosphate 3-kinase catalytic subunit gamma isoform (Homo sapiens, UniProt P48736); assay: Inhibition of human recombinant PI3Kgamma assessed as depletion of ATP substrate by Ultra Glo luciferase assay; outline: as §1
[3] = Bioavailability in mouse plasma at 5 umol/kg, iv and 30 umol/kg, po; type: ADME, organism-based
Outline: (§2)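 […] mice were dosed at 5 µmol/kg i.v. and 30 µmol/kg p.o. Clearance is given in mL/min/kg and oral bioavailability in %.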

[4] = Buffer/octanol partition coefficient, log D of the compound at pH 7.4 by shake flask method; type: physicochemical
Outline: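 LogD at pH 7.4 was measured by shake-flask with a buffer/octanol volume ratio of 100:1.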

[5] = Total plasma concentration in SCID mouse xenografted with PTEN-null human PC3 cells at 100 mg/kg, po measured after 8 hrs; type: ADME, organism-based, PC-3; set-up: dose 100 mg/kg, route oral
Outline: (§3)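 Total plasma concentration was measured in SCID mice carrying PC3 xenografts after a single oral dose given as a suspension (50, 100 or 200 mg/kg). Samples were taken at 0.5 to 8 h.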

[6] = Total plasma concentration in SCID mouse xenografted with PTEN-null human PC3 cells at 100 mg/kg, po measured after 1 hr; type: ADME, organism-based, PC-3; set-up: dose 100 mg/kg, route oral; outline: as §3
[7] = Solubility of the compound in phosphate buffer at pH 7.4; type: physicochemical
Outline: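 Solubility was measured from solid material in phosphate buffer at pH 7.4.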

[8] = target: T2, Phosphatidylinositol 4,5-bisphosphate 3-kinase catalytic subunit beta isoform (Homo sapiens, UniProt P42338); assay: Inhibition of human recombinant PI3Kbeta assessed as depletion of ATP substrate by Ultra Glo luciferase assay; outline: as §1
[9] = Ratio of total plasma concentration in PTEN-null human PC3 cells xenografted in SCID mouse at 100 mg/kg, po single dose at 8 hrs to IC50 for PI3Kbeta in human MAD-MB-468 cells; set-up: species or system PC-3
Mus musculus [10] = assay: Inhibition of Akt phosphorylation in SCID mouse xenografted with PTEN-null human PC3 cells at 100 mg/kg, po measured after 1 hr; type: functional; settings: PC-3, 1 h
Outline: (§4)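 SCID mice carrying PTEN-null PC3 prostate xenografts received a single oral dose as a suspension (50, 100 or 200 mg/kg).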

[11] = Total plasma concentration in SCID mouse xenografted with PTEN-null human PC3 cells at 100 mg/kg, po measured after 4 hrs; type: ADME, organism-based, PC-3; set-up: dose 100 mg/kg, route oral; outline: as §3
[12] = target: T1, Phosphatidylinositol 4,5-bisphosphate 3-kinase catalytic subunit alpha isoform; assay: Inhibition of PI3Kalpha in human BT474 cells assessed as inhibition of […] Akt phosphorylation after 2 hrs by fluorescence assay; type: cell-based, BT-474
Outline: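 BT474 cells were seeded in DMEM with 10% FCS and 1% glutamine and left to adhere overnight, then treated with compound in DMSO for 2 h at 37 °C and 5% CO2. Cells were lysed with a phosphatase/protease-inhibitor buffer. Lysate was captured on anti-total-Akt plates, probed with anti-phospho-Akt Thr308 and an HRP secondary, and read by fluorescence (ex 325/em 420 nm). Values are the geometric mean of ≥2 determinations.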

[13] = target: T2, Phosphatidylinositol 4,5-bisphosphate 3-kinase catalytic subunit beta isoform; assay: Inhibition of PI3Kbeta in human MAD-MB-468 cells assessed as inhibition of Ser473 Akt phosphorylation by cellular potency assay
Mus musculus [14] = assay: Inhibition of Akt phosphorylation in SCID mouse xenografted with PTEN-null human PC3 cells at 100 mg/kg, po measured after 8 hrs; type: functional; settings: PC-3, 8 h; outline: as §4
[15] = Clearance in mouse plasma at 5 umol/kg, iv and 30 umol/kg, po; type: ADME, organism-based; outline: as §2
Mus musculus [16] = assay: Inhibition of Akt phosphorylation in SCID mouse xenografted with PTEN-null human PC3 cells at 100 mg/kg, po measured after 4 hrs; type: functional; settings: PC-3, 4 h; outline: as §4
[17] = Ratio of total plasma concentration in PTEN-null human PC3 cells xenografted in SCID mouse at 100 mg/kg, po single dose at 1 hrs to IC50 for PI3Kbeta in human MAD-MB-468 cells; set-up: species or system PC-3
[18] = Fraction unbound in human plasma; type: ADME, cell-free
Outline: (§5)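 Protein binding was measured in nude mouse plasma and in human plasma and is expressed as fraction unbound (%).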

[19] = Intrinsic clearance in human hepatocytes measured per 10^6 cells; type: ADME, cell-based, Hepatocyte; settings: read-out: CLH
Outline: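 Intrinsic clearance was measured in human hepatocytes and is expressed in µL/min/10^6 cells.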

[20] = Fraction unbound in mouse plasma; type: ADME, cell-free; outline: as §5
[21] = target: T3, Phosphatidylinositol 4,5-bisphosphate 3-kinase catalytic subunit delta isoform (Homo sapiens, UniProt O00329); assay: Inhibition of human recombinant PI3Kdelta assessed as depletion of ATP substrate by Ultra Glo luciferase assay; outline: as §1
T3 sequence (O00329 whole entry): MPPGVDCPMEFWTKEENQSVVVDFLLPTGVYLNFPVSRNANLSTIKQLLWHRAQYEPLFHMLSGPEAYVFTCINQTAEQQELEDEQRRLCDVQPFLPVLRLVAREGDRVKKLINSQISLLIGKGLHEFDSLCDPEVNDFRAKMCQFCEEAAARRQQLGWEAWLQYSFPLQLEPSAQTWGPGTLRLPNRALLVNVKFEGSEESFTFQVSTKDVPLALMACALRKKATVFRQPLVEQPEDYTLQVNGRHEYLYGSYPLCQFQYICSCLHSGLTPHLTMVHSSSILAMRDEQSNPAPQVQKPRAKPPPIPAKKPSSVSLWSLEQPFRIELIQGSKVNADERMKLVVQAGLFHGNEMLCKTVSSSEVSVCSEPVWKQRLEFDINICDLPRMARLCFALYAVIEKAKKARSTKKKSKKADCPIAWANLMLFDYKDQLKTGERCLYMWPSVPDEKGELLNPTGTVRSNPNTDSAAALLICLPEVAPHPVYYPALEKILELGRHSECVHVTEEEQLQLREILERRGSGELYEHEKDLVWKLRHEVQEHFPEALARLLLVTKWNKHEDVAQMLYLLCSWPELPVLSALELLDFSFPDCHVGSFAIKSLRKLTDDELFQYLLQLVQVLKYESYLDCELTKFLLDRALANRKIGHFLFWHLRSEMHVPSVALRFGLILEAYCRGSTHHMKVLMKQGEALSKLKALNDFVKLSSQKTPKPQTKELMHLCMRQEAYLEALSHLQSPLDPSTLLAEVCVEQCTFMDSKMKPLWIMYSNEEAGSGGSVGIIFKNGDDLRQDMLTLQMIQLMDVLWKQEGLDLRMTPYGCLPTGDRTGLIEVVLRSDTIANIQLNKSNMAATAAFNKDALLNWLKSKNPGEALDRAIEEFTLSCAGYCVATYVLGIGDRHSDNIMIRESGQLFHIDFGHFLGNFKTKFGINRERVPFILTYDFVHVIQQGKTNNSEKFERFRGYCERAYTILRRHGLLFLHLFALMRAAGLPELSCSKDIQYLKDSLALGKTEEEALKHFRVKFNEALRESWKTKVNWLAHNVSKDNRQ

[22] = Ratio of total plasma concentration in PTEN-null human PC3 cells xenografted in SCID mouse at 100 mg/kg, po single dose at 4 hrs to IC50 for PI3Kbeta in human MAD-MB-468 cells; set-up: species or system PC-3
[23] = Apparent permeability from apical (pH 6.5) to […] of human Caco2 cells; type: ADME, cell-based; settings: Caco-2, pH 6.5
Mus musculus [24] = assay: Inhibition of Akt phosphorylation in SCID mouse xenografted with PTEN-null human PC3 cells at 200 mg/kg, po measured after 4 hrs; type: functional; settings: PC-3, 4 h; outline: as §4
[25] = Ratio of total plasma concentration in PTEN-null human PC3 cells xenografted in SCID mouse at 200 mg/kg, po single dose at 8 hrs to IC50 for PI3Kbeta in human […] cells; set-up: species or system PC-3
Outline: (§6)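 SCID mice bearing PTEN-null PC3 prostate tumour xenografts got a single oral dose given as a suspension. Total plasma concentration was measured at the sampled time points (0.5, 4 or 8 h). The value is the […] cover over the PI3Kβ cellular IC50, which comes from inhibition of Ser473 Akt phosphorylation in PTEN-null MDA-MB-468 breast adenocarcinoma cells.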

[26] = Total plasma concentration in SCID mouse xenografted with PTEN-null human PC3 cells at 200 mg/kg, po measured after 30 mins; type: ADME, organism-based, PC-3; set-up: dose 200 mg/kg, route oral; outline: as §3
[27] = Ratio of total plasma concentration in PTEN-null human PC3 cells xenografted in SCID mouse at 200 mg/kg, po single dose at 4 hrs to IC50 for PI3Kbeta in human […] cells; set-up: species or system PC-3; outline: as §6
Mus musculus [28] = assay: Inhibition of Akt phosphorylation in SCID mouse xenografted with PTEN-null human PC3 cells at 200 mg/kg, po measured after 30 mins; type: functional; settings: PC-3, 0.5 h; outline: as §4
[29] = Total plasma concentration in SCID mouse xenografted with PTEN-null human PC3 cells at 200 mg/kg, po measured after 8 hrs; type: ADME, organism-based, PC-3; set-up: dose 200 mg/kg, route oral; outline: as §3
[30] = Ratio of total plasma concentration in PTEN-null human PC3 cells xenografted in SCID mouse at 200 mg/kg, po single dose at 0.5 hrs to IC50 for PI3Kbeta in human […] cells; set-up: species or system PC-3; outline: as §6
Mus musculus [31] = assay: Inhibition of Akt phosphorylation in SCID mouse xenografted with PTEN-null human PC3 cells at 200 mg/kg, po measured after 8 hrs; type: functional; settings: PC-3, 8 h; outline: as §4
[32] = Total plasma concentration in SCID mouse xenografted with PTEN-null human PC3 cells at 200 mg/kg, po measured after 4 hrs; type: ADME, organism-based, PC-3; set-up: dose 200 mg/kg, route oral; outline: as §3

T2 sequence (P42338 whole entry, canonical isoform): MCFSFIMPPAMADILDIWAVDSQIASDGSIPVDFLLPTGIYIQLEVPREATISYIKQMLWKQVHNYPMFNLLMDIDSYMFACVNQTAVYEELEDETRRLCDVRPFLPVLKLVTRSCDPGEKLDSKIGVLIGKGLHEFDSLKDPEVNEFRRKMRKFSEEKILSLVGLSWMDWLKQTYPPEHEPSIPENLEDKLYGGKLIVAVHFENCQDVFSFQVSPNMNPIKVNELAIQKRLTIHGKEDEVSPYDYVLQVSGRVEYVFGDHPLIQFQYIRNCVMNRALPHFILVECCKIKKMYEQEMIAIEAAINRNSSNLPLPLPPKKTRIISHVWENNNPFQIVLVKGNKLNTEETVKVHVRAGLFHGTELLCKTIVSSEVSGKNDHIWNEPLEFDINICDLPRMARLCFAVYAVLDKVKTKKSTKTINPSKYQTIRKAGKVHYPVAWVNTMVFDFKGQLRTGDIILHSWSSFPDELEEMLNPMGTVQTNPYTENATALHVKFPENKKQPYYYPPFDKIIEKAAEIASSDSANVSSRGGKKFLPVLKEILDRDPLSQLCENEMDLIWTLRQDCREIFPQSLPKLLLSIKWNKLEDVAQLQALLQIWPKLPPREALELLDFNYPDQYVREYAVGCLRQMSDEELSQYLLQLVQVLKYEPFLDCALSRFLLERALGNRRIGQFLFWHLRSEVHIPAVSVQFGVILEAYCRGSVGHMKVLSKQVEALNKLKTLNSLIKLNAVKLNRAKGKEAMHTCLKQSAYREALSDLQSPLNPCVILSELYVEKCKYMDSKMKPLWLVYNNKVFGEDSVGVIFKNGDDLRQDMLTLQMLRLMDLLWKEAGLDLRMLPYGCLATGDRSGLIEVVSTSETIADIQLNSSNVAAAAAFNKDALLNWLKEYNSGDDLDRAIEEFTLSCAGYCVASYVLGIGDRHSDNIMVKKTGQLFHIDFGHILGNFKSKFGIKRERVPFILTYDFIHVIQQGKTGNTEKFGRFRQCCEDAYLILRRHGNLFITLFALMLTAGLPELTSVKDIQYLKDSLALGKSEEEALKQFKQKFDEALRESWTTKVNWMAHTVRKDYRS
T1 sequence (P42336 whole entry, canonical isoform): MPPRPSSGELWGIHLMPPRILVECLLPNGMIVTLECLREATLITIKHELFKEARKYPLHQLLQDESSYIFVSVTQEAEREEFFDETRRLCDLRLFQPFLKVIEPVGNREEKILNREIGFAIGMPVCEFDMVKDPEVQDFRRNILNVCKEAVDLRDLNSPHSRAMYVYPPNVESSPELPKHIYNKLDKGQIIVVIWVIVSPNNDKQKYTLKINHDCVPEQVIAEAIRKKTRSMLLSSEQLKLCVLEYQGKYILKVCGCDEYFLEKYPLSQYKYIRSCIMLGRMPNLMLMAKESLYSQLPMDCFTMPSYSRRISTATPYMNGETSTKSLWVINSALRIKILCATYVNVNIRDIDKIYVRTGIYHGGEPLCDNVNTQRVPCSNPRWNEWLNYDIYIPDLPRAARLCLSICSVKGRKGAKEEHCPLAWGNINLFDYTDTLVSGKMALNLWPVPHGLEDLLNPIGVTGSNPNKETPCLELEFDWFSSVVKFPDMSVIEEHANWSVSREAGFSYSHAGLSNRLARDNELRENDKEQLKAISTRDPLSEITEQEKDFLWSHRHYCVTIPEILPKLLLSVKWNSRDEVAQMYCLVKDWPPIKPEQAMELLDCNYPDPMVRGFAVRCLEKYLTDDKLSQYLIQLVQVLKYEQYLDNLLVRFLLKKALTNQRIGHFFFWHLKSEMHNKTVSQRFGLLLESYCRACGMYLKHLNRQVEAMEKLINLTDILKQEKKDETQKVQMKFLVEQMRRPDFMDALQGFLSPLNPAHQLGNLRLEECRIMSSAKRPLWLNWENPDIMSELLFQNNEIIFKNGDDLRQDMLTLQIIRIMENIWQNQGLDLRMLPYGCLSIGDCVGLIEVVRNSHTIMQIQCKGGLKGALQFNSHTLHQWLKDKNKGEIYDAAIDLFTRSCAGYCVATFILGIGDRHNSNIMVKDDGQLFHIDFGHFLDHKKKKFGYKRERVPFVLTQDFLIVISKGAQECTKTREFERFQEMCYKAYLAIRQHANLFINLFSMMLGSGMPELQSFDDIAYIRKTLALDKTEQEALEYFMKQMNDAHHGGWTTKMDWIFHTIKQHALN
Chain of Phosphatidylinositol 4,5-bisphosphate 3-kinase catalytic subunit gamma isoform (P48736 whole entry, canonical isoform): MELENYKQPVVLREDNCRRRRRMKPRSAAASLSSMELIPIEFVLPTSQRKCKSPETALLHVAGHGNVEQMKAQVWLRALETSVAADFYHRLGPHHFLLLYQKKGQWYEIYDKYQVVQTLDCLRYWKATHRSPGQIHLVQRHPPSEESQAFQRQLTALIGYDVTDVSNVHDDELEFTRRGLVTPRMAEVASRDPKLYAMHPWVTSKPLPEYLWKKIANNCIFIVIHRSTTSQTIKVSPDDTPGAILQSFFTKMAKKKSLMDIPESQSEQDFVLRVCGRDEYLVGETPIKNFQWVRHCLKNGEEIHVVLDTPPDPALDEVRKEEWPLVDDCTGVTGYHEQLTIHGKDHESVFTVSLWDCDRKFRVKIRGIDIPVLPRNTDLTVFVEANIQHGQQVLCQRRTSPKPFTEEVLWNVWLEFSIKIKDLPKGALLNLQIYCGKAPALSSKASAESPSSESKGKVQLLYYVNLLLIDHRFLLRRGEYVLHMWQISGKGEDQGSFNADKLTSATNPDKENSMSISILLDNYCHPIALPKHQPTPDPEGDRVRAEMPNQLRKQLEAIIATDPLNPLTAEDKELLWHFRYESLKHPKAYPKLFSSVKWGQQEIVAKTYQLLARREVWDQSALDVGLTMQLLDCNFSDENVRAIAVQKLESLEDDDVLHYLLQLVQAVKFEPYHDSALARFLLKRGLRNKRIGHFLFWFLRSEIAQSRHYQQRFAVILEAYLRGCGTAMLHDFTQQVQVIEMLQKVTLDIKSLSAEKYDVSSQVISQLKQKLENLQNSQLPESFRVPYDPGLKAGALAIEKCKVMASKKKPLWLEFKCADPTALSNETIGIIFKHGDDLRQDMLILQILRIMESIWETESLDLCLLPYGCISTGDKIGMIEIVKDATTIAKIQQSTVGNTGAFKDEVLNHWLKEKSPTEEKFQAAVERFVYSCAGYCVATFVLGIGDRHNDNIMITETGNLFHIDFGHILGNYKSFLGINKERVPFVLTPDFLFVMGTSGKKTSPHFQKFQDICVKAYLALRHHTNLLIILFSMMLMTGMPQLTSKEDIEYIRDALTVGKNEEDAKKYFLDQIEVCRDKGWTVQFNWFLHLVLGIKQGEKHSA

SMILES	pIC50 [1]	pIC50 [2]	bioavailability [3] [%]	logD [4]	solubility [7] [µM]	pIC50 [8]	pIC50 [12]	pIC50 [13]	clearance [15] [mL/min/kg]	fraction unbound [18]	hepatocyte CLint [19] [µL/min/1e6 cells]	fraction unbound [20]	pIC50 [21]	Papp A→B [23] [×10⁻⁶ cm/s]	further results
C[C@@H](Nc1cc(F)cc(F)c1)c1cc(C(=O)N(C)C)cn2c(=O)cc(N3CCOCC3)nc12	7.12	6.29	31	3	15 (≈ 6.86 µg/mL)	8.30	5.92	8.52	82	0.12	11	0.047	7.49	50	concentration at 8 h [5]: 2.6 µM; concentration at 1 h [6]: 13 µM; Ratio [9]: 41; inhibition in vivo at 100 mg/kg (Mus musculus [10]): 92%; concentration at 4 h [11]: 6.8 µM; inhibition in vivo at 100 mg/kg (Mus musculus [14]): 56%; inhibition in vivo at 100 mg/kg (Mus musculus [16]): 80%; Ratio [17]: 204; Ratio [22]: 106
CC(Nc1ccc(F)c(F)c1)c1cc(C(=O)N(C)C)cn2c(=O)cc(N3CCOCC3)nc12 (single isomer, unassigned; (-))	6.47	5.52	35	2.7	20 (≈ 9.15 µg/mL)	8.15	5.33	7.47	74	0.14	9	0.087	7.35	44	inhibition in vivo at 200 mg/kg (Mus musculus [24]): 81%; Ratio [25]: 2.5; concentration at 0.5 h [26]: 3.9 µM; Ratio [27]: 5.9; inhibition in vivo at 200 mg/kg (Mus musculus [28]): 81%; concentration at 8 h [29]: 0.3 µM; Ratio [30]: 10; inhibition in vivo at 200 mg/kg (Mus musculus [31]): 71%; concentration at 4 h [32]: 2.3 µM
